Source: ChEMBL document CHEMBL1121936, “Apyrogenic, adjuvant-active N-acetylmuramyl-dipeptides” (1982)
Where “and” joins values, the source holds several entries; their conditions need not be identical. Equal values may be shown once.

Columns and labels:
Format in all cases: functional
[1] = test system: Klebsiella pneumoniae; experiment: Protective activity against Klebsiella pneumoniae was measured as difference between the percentage of survivors in treated group and its respective control group; parameters: concentration or dose not given beside the values
Outline: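 Mice, 24 per group. Compound given iv at 100 μg on day 0; on day +1, intramuscular challenge with 10^4 K. pneumoniae. Mortality followed from day 1 to day 15. Protection is the percentage of survivors in the treated group minus that in its control group at day +15.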

[2] = test system: Oryctolagus cuniculus; experiment: Febrile responses of compound was measured in rabbit after iv injection at the dose of 1 mg/kg
Outline: (§1)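 Rabbits (strain HYL A, 3–3.5 kg), three per specimen, per French/European pharmacopoeia. Compound dissolved in pyrogen-free isotonic saline and given iv, first at 1 mg/kg. Rectal temperature recorded continuously and automatically. A specimen was judged nonpyrogenic if no rabbit rose above 0.5 °C; such specimens then went on to 3, 5 and 10 mg/kg. ΔT reported per rabbit, with the mean.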

[3] = test system: Mus musculus; experiment: Adjuvant activity was measured after sc administration in phosphate buffer saline (PBS) to mice with BSA and expressed as secondary response
Outline: (§2)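 Female Swiss mice, 5–6 weeks old. BSA antigen given sc in PBS: 0.5 mg to prime, then 0.1 mg one month later as boost. Glycopeptide (0.1 mg) given with the priming injection. Sera pooled on day 21 for the primary titer; on day 37 sera titrated individually for the secondary titer. Titer is log of highest serum dilution agglutinating BSA-coated sheep RBC (passive hemagglutination). Student's t test vs controls.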

[4] = test system: Oryctolagus cuniculus; experiment: Febrile responses of compound was measured in rabbit after iv injection at the dose of 10 mg/kg; outline: as §1
[5] = test system: Oryctolagus cuniculus; experiment: Febrile responses of compound was measured in rabbit after iv injection at the dose of 3 mg/kg; outline: as §1
[6] = test system: Klebsiella pneumoniae; experiment: Protective activity against Klebsiella pneumoniae was measured as number of survivors to the number of total animals used; 8/24
[7] = test system: Mus musculus; experiment: Adjuvant activity was measured after sc administration in phosphate buffer saline (PBS) to mice with BSA and expressed as primary response; outline: as §2
[8] = test system: Klebsiella pneumoniae; experiment: Protective activity against Klebsiella pneumoniae was measured as number of survivors to the number of total animals used; 7/24
[9] = test system: Klebsiella pneumoniae; experiment: Protective activity against Klebsiella pneumoniae was measured as number of survivors to the number of total animals used; 16/24
[10] = test system: Oryctolagus cuniculus; experiment: Febrile responses of compound was measured in rabbit after iv injection at the dose of 5 mg/kg; outline: as §1
[11] = test system: Klebsiella pneumoniae; experiment: Protective activity against Klebsiella pneumoniae was measured as number of survivors to the number of total animals used; 0/24
[12] = test system: Klebsiella pneumoniae; experiment: Protective activity against Klebsiella pneumoniae was measured as number of survivors to the number of total animals used; 4/24
[13] = test system: Klebsiella pneumoniae; experiment: Protective activity against Klebsiella pneumoniae was measured as number of survivors to the number of total animals used;15/24
[14] = test system: Klebsiella pneumoniae; experiment: Protective activity against Klebsiella pneumoniae was measured as number of survivors to the number of total animals used; 3/24
[15] = test system: Klebsiella pneumoniae; experiment: Protective activity against Klebsiella pneumoniae was measured as number of survivors to the number of total animals used; 10/24

Row | Compound | Protection [1] | Delta T [2] | Secondary response [3] | Delta T [4] | Delta T [5] | Primary response [7] | also measured
1 | CCCCCCOC(=O)[C@H](CCC(N)=O)NC(=O)[C@H](C)NC(=O)[C@@H](C)OC1C(O)C(CO)OC(O)C1NC(C)=O (stereo partly specified) | 29% | 0.13 °C | 7.71 | 0.13 °C | 0.2 °C | 2.75 | Survivors [6]: 8 N/total
2 | CCCOC(=O)[C@H](CCC(N)=O)NC(=O)[C@H](C)NC(=O)[C@@H](C)OC1C(O)C(CO)OC(O)C1NC(C)=O (stereo partly specified) | 25% | 0.2 °C | 9.52 | 0.07 degrees C | 0.43 °C | 4.64 | Survivors [8]: 7 N/total
3 | CCCCOC(=O)[C@H](CCC(N)=O)NC(=O)[C@H](C)NC(=O)[C@@H](C)OC1C(O)C(CO)OC(O)C1NC(C)=O (stereo partly specified) | 63% | 0.03 °C | 8.43 | 0.3 °C | 0.26 °C | 4.21 | Survivors [9]: 16 N/total
4 | COC(=O)CC[C@H](NC(=O)[C@H](C)NC(=O)[C@@H](C)OC1C(O)C(CO)OC(O)C1NC(C)=O)C(=O)OC (stereo partly specified) |  |  |  |  |  |  | Delta T ([2]; 1 mg/kg): 0.33 °C and 0.13 °C; Delta T ([10]; 5 mg/kg): 1.1 °C and 0.9 °C; Delta T ([5]; 3 mg/kg): 0.4 °C and 0.17 °C
5 | CC(=O)NC1C(O)OC(CO)C(O)C1O[C@H](C)C(=O)N[C@@H](C)C(=O)N[C@@H](CCC(N)=O)C(N)=O (stereo partly specified) |  | 0.1 °C |  |  | 0.2 °C |  | Delta T [10]: 0.67 °C
6 | CC(=O)NC1C(O)OC(CO)C(O)C1O[C@H](C)C(=O)N[C@@H](C)C(=O)N[C@@H](CCC(=O)O)C(=O)O (stereo partly specified) |  |  |  |  | 0.8 °C |  | Delta T ([2]; 1 mg/kg): 0.37 °C and 0.5 °C
7 | CCOC(=O)[C@H](CCC(N)=O)NC(=O)[C@H](C)NC(=O)[C@@H](C)OC1C(O)C(CO)OC(O)C1NC(C)=O (stereo partly specified) | 0% | 0.23 °C | 9.53 |  | 0.03 °C | 4.64 | Delta T ([4]; 10 mg/kg): 0.47 °C and 0.32 °C; Survivors [11]: 0 N/total
8 | CC(=O)NC1C(O)OC(CO)C(O)C1O[C@H](C)C(=O)N[C@@H](C)C(=O)N[C@@H](CCC(N)=O)C(=O)O (stereo partly specified) |  | 0.03 °C | 7.35 |  | 0.9 °C | 2.97 | 
9 | CCCCCCCCCCOC(=O)[C@H](CCC(N)=O)NC(=O)[C@H](C)NC(=O)[C@@H](C)OC1C(O)C(CO)OC(O)C1NC(C)=O (stereo partly specified) | 12% | 0.2 °C | 9.1 | 0.23 °C | 0.17 °C | 3.64 | Survivors [12]: 4 N/total
10 | CC(=O)N[C@H]1C(O)O[C@H](CO)[C@@H](O)[C@@H]1O[C@H](C)C(=O)N[C@@H](C)C(=O)N[C@H](CCC(=O)O)C(N)=O (stereo partly specified) [MURAMYL DIPEPTIDE] | 58% | 0.76 °C | 8.34 |  |  | 3.64 | Survivors [13]: 15 N/total
11 | COC(=O)[C@H](CCC(N)=O)NC(=O)[C@H](C)NC(=O)[C@@H](C)OC1C(O)C(CO)OC(O)C1NC(C)=O (stereo partly specified) | 8% | 0.1 °C | 8.72 | 0.1 °C | 0.23 °C | 3.85 | Survivors [14]: 3 N/total
12 | CCCCCOC(=O)[C@H](CCC(N)=O)NC(=O)[C@H](C)NC(=O)[C@@H](C)OC1C(O)C(CO)OC(O)C1NC(C)=O (stereo partly specified) | 37% | 0.1 °C | 7.8 | 0.13 °C | 0.03 °C | 1.64 | Survivors [15]: 10 N/total
